Measurements reported in ChEMBL document CHEMBL4190404, “Synthesis and characterization of amino acid substituted sunitinib analogues for the treatment of AML” (Bioorg Med Chem Lett, 2018).
In brackets after ≈: the same amount, converted by molar mass.

Experiments:
[1] = Lipophilicity, chromatographic hydrophobicity index of the compound at pH 7.4 by HPLC method; format: physicochemical; conditions: buffer
Method in brief: (§1)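 RP-HPLC with buffer/acetonitrile gradient elution; CHI profile at starting pH 10.5, 7.4, 5.5 and 1.2; values given as average of the compound group.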

[2] = Aqueous solubility in pH 7.4 phosphate buffer at 120 uM after 24 hrs by HPLC method; format: physicochemical
[3] = Lipophilicity, chromatographic hydrophobicity index of the compound at pH 1.2 by HPLC method; format: physicochemical; conditions: buffer; method in brief: as §1
[4] = system: Receptor-type tyrosine-protein kinase FLT3 (Homo sapiens), P36888 [UNDEFINED MUTATION]; assay: Inhibition of FLT3 ITD mutant (unknown origin) using TAMRA-Src- tide as substrate at 12.5 uM after 1 hr by fluorescence polarization assay relative to control
Method in brief: (§2)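 FLT3-ITD kinase inhibition by fluorescence polarization IMAP assay; each compound tested at 12.5 and 1.25 μM; percent inhibition, average of two parallel measurements.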

[5] = system: Receptor-type tyrosine-protein kinase FLT3 (Homo sapiens), P36888 [UNDEFINED MUTATION]; assay: Inhibition of FLT3 ITD mutant (unknown origin) using TAMRA-Src- tide as substrate at 1.25 uM after 1 hr by fluorescence polarization assay relative to control; method in brief: as §2
[6] = Aqueous solubility in pH 5.5 phosphate buffer at 120 uM after 24 hrs by HPLC method; format: physicochemical; conditions: phosphate buffer, pH 5.5
[7] = buffer, pH 10.5
[8] = Lipophilicity, chromatographic hydrophobicity index of the compound at pH 5.5 by HPLC method; format: physicochemical; conditions: buffer; method in brief: as §1
MV4-11 = assay: Antiproliferative activity against human MV4-11 cells after 72 hrs by Celltiter-Glo luminescent cell viability assay; format: functional, cell-based; conditions: MV4-11, 72 h
Method in brief: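 MV4-11 leukaemia cells, 72 h proliferation assay, luminescence read-out; IC50 determined from concentration–response.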

Receptor-type tyrosine-protein kinase FLT3 (Homo sapiens), P36888 [UNDEFINED MUTATION], sequence (P36888 whole entry, looked up, change not shown): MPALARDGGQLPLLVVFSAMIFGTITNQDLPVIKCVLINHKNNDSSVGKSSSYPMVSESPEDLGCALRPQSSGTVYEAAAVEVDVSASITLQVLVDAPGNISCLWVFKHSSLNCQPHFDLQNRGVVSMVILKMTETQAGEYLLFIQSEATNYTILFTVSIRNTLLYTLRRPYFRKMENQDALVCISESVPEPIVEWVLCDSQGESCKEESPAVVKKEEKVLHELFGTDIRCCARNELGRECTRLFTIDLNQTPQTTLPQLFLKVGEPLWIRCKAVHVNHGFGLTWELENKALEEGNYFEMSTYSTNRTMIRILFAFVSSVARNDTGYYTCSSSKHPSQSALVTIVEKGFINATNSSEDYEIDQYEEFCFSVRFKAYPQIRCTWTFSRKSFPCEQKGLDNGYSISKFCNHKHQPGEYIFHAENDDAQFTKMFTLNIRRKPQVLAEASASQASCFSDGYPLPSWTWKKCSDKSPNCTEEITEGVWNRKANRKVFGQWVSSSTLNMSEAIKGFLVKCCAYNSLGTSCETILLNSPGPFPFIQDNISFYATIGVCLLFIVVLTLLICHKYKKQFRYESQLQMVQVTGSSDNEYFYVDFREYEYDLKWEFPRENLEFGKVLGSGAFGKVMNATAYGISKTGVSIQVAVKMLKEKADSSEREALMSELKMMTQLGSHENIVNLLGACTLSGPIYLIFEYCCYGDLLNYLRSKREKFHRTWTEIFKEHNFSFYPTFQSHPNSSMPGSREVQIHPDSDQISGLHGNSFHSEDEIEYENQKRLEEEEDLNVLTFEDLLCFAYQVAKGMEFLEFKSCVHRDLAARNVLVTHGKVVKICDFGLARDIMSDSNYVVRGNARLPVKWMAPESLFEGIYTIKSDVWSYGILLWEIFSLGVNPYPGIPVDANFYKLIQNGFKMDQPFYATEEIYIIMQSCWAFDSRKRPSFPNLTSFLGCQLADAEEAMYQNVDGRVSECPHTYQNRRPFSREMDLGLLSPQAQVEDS

| SMILES | CHI [1] | solubility at 24 h, 120 µM [2] [µM] | CHI [3] | inhibition [4] [%] | inhibition [5] [%] | solubility at 24 h, 120 µM [6] [µM] | CHI [7] | CHI [8] | IC50 (MV4-11) [µM] |
| --- | --- | --- | --- | --- | --- | --- | --- | --- | --- |
| Cc1[nH]c(/C=C2\C(=O)Nc3ccc(C(=O)N[C@@H](Cc4ccccc4)C(=O)O)cc32)c(C)c1C(=O)N[C@@H](Cc1ccccc1)C(=O)O | 39 | ≥ 120 | 70 | > 100 | 98.7 | 110 (≈ 68.3 µg/mL) | 36 | 40 |  |
| Cc1[nH]c(/C=C2\C(=O)Nc3ccc(C(=O)O)cc32)c(C)c1C(=O)N[C@H](Cc1ccccc1)C(=O)O |  |  |  | > 100 | 87 |  |  |  |  |
| CCOC(=O)c1c(C)[nH]c(/C=C2\C(=O)Nc3ccc(C(=O)N[C@@H](CCC(=O)OC)C(=O)OC)cc32)c1C | 84 | < 1 | 84 | 76.7 | 30.2 | < 1 | 84 | 84 |  |
| COC(=O)[C@@H](Cc1ccccc1)NC(=O)c1ccc2c(c1)/C(=C/c1[nH]c(C)c(C(=O)N[C@H](Cc3ccccc3)C(=O)O)c1C)C(=O)N2 |  |  |  | > 100 | 28.9 |  |  |  | 19.7 |
| COC(=O)CC[C@H](NC(=O)c1ccc2c(c1)/C(=C/c1[nH]c(C)c(C(=O)N[C@H](Cc3ccccc3)C(=O)OC)c1C)C(=O)N2)C(=O)OC |  |  |  | 78 | 31.5 |  |  |  | > 30 |
| Cc1[nH]c(/C=C2\C(=O)Nc3ccc(C(=O)N[C@@H](Cc4ccccc4)C(=O)O)cc32)c(C)c1C(=O)N[C@H](Cc1ccccc1)C(=O)O |  |  |  | > 100 | 104 |  |  |  |  |
| Cc1[nH]c(/C=C2\C(=O)Nc3ccc(C(=O)N[C@H](Cc4ccccc4)C(=O)O)cc32)c(C)c1C(=O)O |  |  |  | > 100 | 87.1 |  |  |  |  |
| COC(=O)CC[C@@H](NC(=O)c1c(C)[nH]c(/C=C2\C(=O)Nc3ccc(C(=O)N[C@H](Cc4ccccc4)C(=O)O)cc32)c1C)C(=O)OC |  |  |  | > 100 | 39.2 |  |  |  |  |
| COC(=O)[C@H](Cc1ccccc1)NC(=O)c1c(C)[nH]c(/C=C2\C(=O)Nc3ccc(C(=O)N[C@H](Cc4ccccc4)C(=O)OC)cc32)c1C |  |  |  | 70.3 | 29 |  |  |  | 2.5 |
| COC(=O)[C@@H](Cc1ccccc1)NC(=O)c1ccc2c(c1)/C(=C/c1[nH]c(C)c(C(=O)N[C@H](Cc3ccccc3)C(=O)OC)c1C)C(=O)N2 |  |  |  | 85.8 | 35.4 |  |  |  | 2.9 |
| CCOC(=O)c1c(C)[nH]c(/C=C2\C(=O)Nc3ccc(C(=O)N[C@H](Cc4ccccc4)C(=O)O)cc32)c1C |  |  |  | 96.2 | 47 |  |  |  |  |
| COC(=O)[C@H](Cc1ccccc1)NC(=O)c1ccc2c(c1)/C(=C/c1[nH]c(C)c(C(=O)N[C@H](Cc3ccccc3)C(=O)OC)c1C)C(=O)N2 |  |  |  | 67.7 | 35.4 |  |  |  | 3.3 |
| COC(=O)CC[C@H](NC(=O)c1ccc2c(c1)/C(=C/c1[nH]c(C)c(C(=O)N[C@H](Cc3ccccc3)C(=O)O)c1C)C(=O)N2)C(=O)OC |  |  |  | > 100 | 70.3 |  |  |  |  |
| COC(=O)CC[C@H](NC(=O)c1ccc2c(c1)/C(=C/c1[nH]c(C)c(C(=O)N[C@H](CCC(=O)OC)C(=O)OC)c1C)C(=O)N2)C(=O)OC |  |  |  | 81.9 | 43.2 |  |  |  |  |
| CCOC(=O)c1c(C)[nH]c(/C=C2\C(=O)Nc3ccc(C(=O)N[C@@H](Cc4ccccc4)C(=O)O)cc32)c1C | 60 | 20 (≈ 10 µg/mL) | 86 | > 100 | 90.9 | < 5 | 58 | 61 |  |
| COC(=O)CC[C@@H](NC(=O)c1c(C)[nH]c(/C=C2\C(=O)Nc3ccc(C(=O)OC)cc32)c1C)C(=O)OC |  |  |  | 93.5 | 88.3 |  |  |  | 1.3 |
| COC(=O)CC[C@@H](NC(=O)c1c(C)[nH]c(/C=C2\C(=O)Nc3ccc(C(=O)N[C@@H](Cc4ccccc4)C(=O)O)cc32)c1C)C(=O)OC |  |  |  | > 100 | 90.9 |  |  |  |  |
| COC(=O)[C@@H](Cc1ccccc1)NC(=O)c1c(C)[nH]c(/C=C2\C(=O)Nc3ccc(C(=O)O)cc32)c1C |  |  |  | > 100 | 97.4 |  |  |  |  |
| COC(=O)CC[C@@H](NC(=O)c1ccc2c(c1)/C(=C/c1[nH]c(C)c(C(=O)N[C@H](Cc3ccccc3)C(=O)O)c1C)C(=O)N2)C(=O)OC |  |  |  | > 100 | 73 |  |  |  |  |
| Cc1[nH]c(/C=C2\C(=O)Nc3ccc(C(=O)N[C@H](Cc4ccccc4)C(=O)O)cc32)c(C)c1C(=O)N[C@H](Cc1ccccc1)C(=O)O |  |  |  | > 100 | 76.8 |  |  |  |  |
| CCOC(=O)c1c(C)[nH]c(/C=C2\C(=O)Nc3ccc(C(=O)N[C@H](CCC(=O)OC)C(=O)OC)cc32)c1C |  |  |  | 79.3 | 3.1 |  |  |  |  |

| SMILES | CHI [1] | solubility at 24 h, 120 µM [2] [µM] | CHI [3] | inhibition [4] [%] | inhibition [5] [%] | solubility at 24 h, 120 µM [6] [µM] | CHI [7] | CHI [8] | IC50 (MV4-11) [µM] |
| --- | --- | --- | --- | --- | --- | --- | --- | --- | --- |
| COC(=O)CC[C@@H](NC(=O)c1c(C)[nH]c(/C=C2\C(=O)Nc3ccc(C(=O)N[C@H](Cc4ccccc4)C(=O)OC)cc32)c1C)C(=O)OC |  |  |  | 63.8 | 37.9 |  |  |  | 1.6 |
| COC(=O)CC[C@@H](NC(=O)c1ccc2c(c1)/C(=C/c1[nH]c(C)c(C(=O)N[C@H](Cc3ccccc3)C(=O)OC)c1C)C(=O)N2)C(=O)OC |  |  |  | 32.8 | 12.1 |  |  |  | 10.3 |
| COC(=O)CC[C@H](NC(=O)c1ccc2c(c1)/C(=C/c1[nH]c(C)c(C(=O)O)c1C)C(=O)N2)C(=O)OC | 42 | 100 (≈ 48.3 µg/mL) | 59 | 28.8 | 58.7 | < 5 | 34 | 54 |  |
| COC(=O)[C@@H](Cc1ccccc1)NC(=O)c1ccc2c(c1)/C(=C/c1[nH]c(C)c(C(=O)O)c1C)C(=O)N2 |  |  |  | 27.5 | 76.7 |  |  |  | 0.6 |
| COC(=O)CC[C@H](NC(=O)c1c(C)[nH]c(/C=C2\C(=O)Nc3ccc(C(=O)N[C@H](CCC(=O)OC)C(=O)OC)cc32)c1C)C(=O)OC |  |  |  | 70.3 | 80.4 |  |  |  |  |
| COC(=O)CC[C@@H](NC(=O)c1c(C)[nH]c(/C=C2\C(=O)Nc3ccc(C(=O)O)cc32)c1C)C(=O)OC |  |  |  | > 100 | 93.5 |  |  |  |  |
| COC(=O)CC[C@H](NC(=O)c1c(C)[nH]c(/C=C2\C(=O)Nc3ccc(C(=O)N[C@@H](Cc4ccccc4)C(=O)O)cc32)c1C)C(=O)OC | 50 | ≥ 120 | 68 | > 100 | 98.7 | 60 (≈ 37.8 µg/mL) | 47 | 50 |  |
| COC(=O)c1ccc2c(c1)/C(=C/c1[nH]c(C)c(C(=O)N[C@H](Cc3ccccc3)C(=O)O)c1C)C(=O)N2 |  |  |  | > 100 | 91 |  |  |  | 3.9 |
| CCOC(=O)c1c(C)[nH]c(/C=C2\C(=O)Nc3ccc(C(=O)N[C@H](Cc4ccccc4)C(=O)OC)cc32)c1C |  |  |  | 92.2 | 61.3 |  |  |  | 1.3 |
| COC(=O)[C@@H](Cc1ccccc1)NC(=O)c1c(C)[nH]c(/C=C2\C(=O)Nc3ccc(C(=O)N[C@@H](Cc4ccccc4)C(=O)O)cc32)c1C |  |  |  | > 100 | 93.5 |  |  |  |  |
| COC(=O)CC[C@@H](NC(=O)c1c(C)[nH]c(/C=C2\C(=O)Nc3ccc(C(=O)N[C@@H](Cc4ccccc4)C(=O)OC)cc32)c1C)C(=O)OC |  |  |  | 94.8 | 53.5 |  |  |  | 25.4 |
| CCN(CC)CCNC(=O)c1c(C)[nH]c(/C=C2\C(=O)Nc3ccc(F)cc32)c1C [SUNITINIB] | 57 | ≥ 120 | 51 | 94.8 | 92.3 | ≥ 120 |  | 55 | < 0.01 |
| COC(=O)CC[C@@H](NC(=O)c1ccc2c(c1)/C(=C/c1[nH]c(C)c(C(=O)N[C@@H](Cc3ccccc3)C(=O)O)c1C)C(=O)N2)C(=O)OC |  |  |  | > 100 | 67.7 |  |  |  |  |
| COC(=O)CC[C@@H](NC(=O)c1ccc2c(c1)/C(=C/c1[nH]c(C)c(C(=O)N[C@@H](Cc3ccccc3)C(=O)OC)c1C)C(=O)N2)C(=O)OC |  |  |  | 49.6 | 8.2 |  |  |  | 16.8 |
| COC(=O)CC[C@H](NC(=O)c1c(C)[nH]c(/C=C2\C(=O)Nc3ccc(C(=O)N[C@H](Cc4ccccc4)C(=O)OC)cc32)c1C)C(=O)OC |  |  |  | 88.4 | 35.3 |  |  |  | 3.2 |
| COC(=O)CC[C@H](NC(=O)c1c(C)[nH]c(/C=C2\C(=O)Nc3ccc(C(=O)O)cc32)c1C)C(=O)OC | 38 | ≥ 120 | 58 | > 100 | 97.4 | 30 (≈ 14.5 µg/mL) | 35 | 45 |  |
| COC(=O)c1ccc2c(c1)/C(=C/c1[nH]c(C)c(C(=O)N[C@H](Cc3ccccc3)C(=O)OC)c1C)C(=O)N2 |  |  |  | 80.6 | 47 |  |  |  | 0.3 |
| COC(=O)[C@@H](Cc1ccccc1)NC(=O)c1c(C)[nH]c(/C=C2\C(=O)Nc3ccc(C(=O)N[C@H](Cc4ccccc4)C(=O)O)cc32)c1C |  |  |  | > 100 | 66.4 |  |  |  |  |
| COC(=O)[C@H](Cc1ccccc1)NC(=O)c1ccc2c(c1)/C(=C/c1[nH]c(C)c(C(=O)N[C@H](Cc3ccccc3)C(=O)O)c1C)C(=O)N2 |  |  |  | > 100 | 89.6 |  |  |  | 18.1 |
| COC(=O)[C@H](Cc1ccccc1)NC(=O)c1c(C)[nH]c(/C=C2\C(=O)Nc3ccc(C(=O)N[C@H](Cc4ccccc4)C(=O)O)cc32)c1C |  |  |  | 94.8 | 18.6 |  |  |  |  |
